Sampled rows, rich in hits. Any-hit rate of the full collection: about 9.6%.
Lmaj promast: Leishmania major promastigote growth inhibition, primary screen; Leishmania major promastigotes, resazurin fluorescence viability; inhibition, % at 10 µM; 200,000 compounds, 9% hits; in the data active means inhibition above about 50%;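 further: promastigotes grown with compound for 44 hours at 28 °C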
TNAP inh no acc: human TNAP enzyme inhibitors, primary screen, biochemical, luminescent, no phosphate acceptor, uHTS; Alkaline phosphatase, tissue-nonspecific isozyme (Homo sapiens), P05186; purified TNAP, CDP-star luminescence, 30 min; inhibition, % at 20 µM; 200,000 compounds, 0.26% hits; AID 1012, 2008;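 active means tissue-nonspecific alkaline phosphatase inhibition above about 50% at 20 µM in the single-dose screen, limit read from the data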;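 further: 0% = DMSO negative control and 100% = EDTA positive control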
Target sequence (P05186 whole entry, looked up): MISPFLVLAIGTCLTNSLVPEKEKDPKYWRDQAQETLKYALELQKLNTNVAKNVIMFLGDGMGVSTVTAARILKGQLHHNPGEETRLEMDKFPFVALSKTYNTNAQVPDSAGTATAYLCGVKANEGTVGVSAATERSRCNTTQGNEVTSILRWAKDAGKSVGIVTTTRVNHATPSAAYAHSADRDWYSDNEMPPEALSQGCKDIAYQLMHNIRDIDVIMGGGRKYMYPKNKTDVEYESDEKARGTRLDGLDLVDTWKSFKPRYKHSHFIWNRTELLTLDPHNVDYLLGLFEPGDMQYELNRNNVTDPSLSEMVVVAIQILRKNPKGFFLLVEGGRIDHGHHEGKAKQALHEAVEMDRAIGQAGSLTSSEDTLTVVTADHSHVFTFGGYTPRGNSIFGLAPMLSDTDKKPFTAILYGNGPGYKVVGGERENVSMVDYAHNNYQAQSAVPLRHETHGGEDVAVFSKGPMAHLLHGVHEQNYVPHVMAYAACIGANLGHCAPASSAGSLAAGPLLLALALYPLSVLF
PTEN del growth: growth suppression of PTEN-null HCT116, primary screen, cell-based, CellTiter-Glo. AID 827, 2007. viability, % at 10 µM. HCT116 PTEN-null viability, 60 h; stronger effect = lower value. 140,000 compounds, 1.2% hits;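 active means viability at or below a set limit, 4 SD under the median of all tested compounds, cut at about 3.7% in these data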;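 further: PTEN knockout HCT116 line with beta catenin targeted HCT116 as companion control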
TNAP inh hi DEA: human TNAP enzyme inhibitors, primary screen, biochemical, luminescent, high phosphate acceptor level, uHTS; Alkaline phosphatase, tissue-nonspecific isozyme (Homo sapiens), P05186; purified TNAP, CDP-star luminescence, 1 M DEA; inhibition, % at 20 µM; 200,000 compounds, 0.03% hits;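 active means over 50% inhibition of tissue-nonspecific alkaline phosphatase at 20 µM in the single-dose screen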;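 further: plate controls were DMSO wells for no effect and EDTA-quenched wells as full inhibition for full effect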
TNAP act hi DEA: TNAP activators at high phosphate acceptor level, primary screen, biochemical, luminescence, uHTS | Alkaline phosphatase, tissue-nonspecific isozyme (Homo sapiens), P05186 | purified TNAP, CDP-star luminescence, 1 M DEA, 30 min; stronger effect = higher value; 0 = EDTA background, 1 = DMSO-only activity | activation factor at 20 µM | 200,000 tested, under 10 active | AID 1136, 2008;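 active means activation factor at least 2 at 20 µM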
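Control set: EDTA negative control, DMSO positive control / Assay system: human TNAP / Quantity: TNAP 1/800 final / Evaluation: TNAP activation factor scaled between EDTA and DMSO control wells / Measured by: luminescent substrate turnover signal / Compound dosing: one dose, 20 µM / Times: 30 min enzyme reaction at room temperature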
HCT116 bCat-KO: primary screen for growth suppressors in beta-catenin knockout HCT116 cells (colon tumor, human). 140,000 compounds, 1.5% hits. AID 818, 2007. HCT116 beta-catenin knockout viability, CellTiter-Glo, 60 h; stronger effect = lower value. viability, % at 10 µM;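 active means viability at or under a set limit, the compound median less 4 SD, cut at about 6% in these data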;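 further: 0% = Hyamine 1622 control at 20 µM and 100% = untreated cell control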
Numbers without * were called inactive; x = no result shown.

SMILES	Lmaj promast	TNAP inh no acc	PTEN del growth	TNAP inh hi DEA	TNAP act hi DEA	HCT116 bCat-KO
COc1ccc(-c2[nH]ncc2CN2CCCO2)c(F)c1	-0.5	64.4*	x	-8.4	1.1	x
Cc1cccc(OCC(=O)NC(=S)Nc2ccc(S(=O)(=O)NC3CCCCC3)cc2)c1	-2.2	6.3	87.9	-0.5	1	91.8
O=C1CN(C(=O)Cn2ncc(Cl)c(Cl)c2=O)c2ccccc2N1	73.8*	-9.7	x	-5.4	1.1	x
CCOc1ccc2nc(NC(=S)N(C)C)sc2c1	80.1*	-16.0	54.4	-0.8	1	42.5
Cc1ccc(S(=O)(=O)N(C)C)cc1NC(=O)CSc1ncc(C(F)(F)F)cc1Cl	61.4*	-3.7	90.8	0.5	1	1.3*
OC(CN1CCN(Cc2ccccc2)CC1)c1ccc(F)cc1 (stereo unspecified)	95.9*	-9.1	99.7	-1.8	1	92.6
Nc1nc(-c2ccccc2)cc(-c2ccccc2O)n1	25.9	5.0	17.4	-3.3	1	17.2
N#CCC(=O)Nc1ccc(C(=O)OCC(=O)Nc2cccc(C(F)(F)F)c2)cc1	0.1	-9.5	x	-2.1	1	x
Cc1cc(NC(=O)COc2c(C)cccc2C)no1	4.7	-4.6	x	-3.1	1	x
CCN(CCO)Cc1csc2ccc(Br)cc12	98.5*	-11.5	84.1	-11.3	1.1	86.5
Cc1cccc(OC(=O)n2c(=S)oc3cc(Cl)ccc32)c1	-3.5	2.4	98.6	-1.4	1	94.2
Cc1ccc(-c2cc(C(F)(F)F)n3ncc(C(=O)N4CCN(C)CC4)c3n2)cc1	98.7*	-5.9	84.1	0.9	1	82.8
CC1CN(C(=O)Nc2ccc3c(c2)OCO3)CC(C)O1 (stereo unspecified)	-3.7	-13.9	94.1	0.3	1	89.2
Cc1ccc(S(=O)(=O)c2cc3c(=O)n4ccccc4nc3n(Cc3ccco3)c2=N)cc1	61.8*	-4.0	75.3	-1.8	1	79.2
COc1ccc(Cl)cc1NC(=O)CN1CCC(n2nnc3cc(F)ccc32)CC1	0.7	-54.6	95.2	-9.3	1.1	104.0
COc1ccc(C(O)c2coc3ccc(O)c(CN(C)C)c23)cc1 (stereo unspecified)	99.7*	-9.8	91.1	-4.9	1	85.6
Cc1ccc(F)cc1NC(=O)C12CC3CC(C1)CC(n1cnc([N+](=O)[O-])n1)(C3)C2	66.7*	-7.1	62.4	-1.4	1	65.9
CCOc1cc(-c2c(C#N)c(N)nc3c2CCc2ccccc2-3)ccc1O	90.3*	-0.2	46.6	-2.4	1	49.5
CCN(Cc1ccccc1)C(c1ccc(C(F)(F)F)cc1)c1nnnn1C(C)(C)C (stereo unspecified)	28.3	x	31.2	x	x	38.0
COc1ccc2occ(C(=O)c3coc4ccc(O)c(CN(C)C)c34)c2c1	75.4*	11.5	36.6	-2.5	1	27.9
CC(C)c1ccc(CN2CCN(C(=O)CCl)CC2)cc1	98.9*	-5.7	x	-8.8	1.1	x
Clc1cccc(-c2nc(NCCCN3CCOCC3)c3ccccc3n2)c1	80.4*	-8.3	x	-2.9	1	x
CCOC(=O)CNC(=O)CSc1nc2c(C)cccc2cc1CC	-7.2	-4.3	x	-1.4	1	x
CCOC(=O)Cn1nnnc1CN(Cc1cccs1)Cc1cc2cc(C)ccc2[nH]c1=O	1.5	-4.9	99.8	-1.9	1	109.0
COc1cc(C(=O)Nc2nnc(CC(C)C)s2)c([N+](=O)[O-])cc1OC	-6.6	-3.9	x	-3.6	1	x

High-throughput results as filed in PubChem.
